The text below walks through data of ChEMBL document CHEMBL2424628, “Discovery of potent and selective nonsteroidal indazolyl amide glucocorticoid receptor agonists” (Bioorg Med Chem Lett, 2013).

Experiment [1] has as its target T1, Glucocorticoid receptor (Homo sapiens, UniProt P04150).
T1 sequence (P04150 whole entry): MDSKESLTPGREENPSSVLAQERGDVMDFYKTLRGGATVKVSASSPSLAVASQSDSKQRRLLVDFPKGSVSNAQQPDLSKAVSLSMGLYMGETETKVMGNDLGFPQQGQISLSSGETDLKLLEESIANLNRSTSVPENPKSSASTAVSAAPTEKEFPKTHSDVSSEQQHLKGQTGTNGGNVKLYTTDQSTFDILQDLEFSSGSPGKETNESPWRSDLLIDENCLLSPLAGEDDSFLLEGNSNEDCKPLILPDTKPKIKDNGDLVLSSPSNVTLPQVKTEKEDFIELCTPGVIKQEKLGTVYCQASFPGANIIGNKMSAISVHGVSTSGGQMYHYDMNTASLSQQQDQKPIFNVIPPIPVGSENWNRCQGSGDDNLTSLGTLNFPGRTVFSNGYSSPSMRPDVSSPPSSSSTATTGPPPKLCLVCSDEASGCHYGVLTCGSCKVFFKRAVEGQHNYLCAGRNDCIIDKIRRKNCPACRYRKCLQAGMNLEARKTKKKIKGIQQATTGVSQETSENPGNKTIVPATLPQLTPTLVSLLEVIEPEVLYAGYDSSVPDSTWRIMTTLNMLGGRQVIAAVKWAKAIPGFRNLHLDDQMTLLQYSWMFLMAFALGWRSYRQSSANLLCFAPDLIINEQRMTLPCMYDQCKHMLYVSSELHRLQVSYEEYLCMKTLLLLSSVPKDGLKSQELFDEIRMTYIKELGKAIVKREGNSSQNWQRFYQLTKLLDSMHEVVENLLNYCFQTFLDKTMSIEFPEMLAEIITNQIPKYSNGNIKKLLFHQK
The experiment in a line: Transactivation of glucocorticoid receptor ligand binding domain (unknown origin) transfected in human HeLa cells assessed as activation of NP-1 by GAL4 luciferase reporter gene assay. It counts as cell-based.

For experiment [2], the target named is T2, Mineralocorticoid receptor (Homo sapiens, UniProt P08235).
T2 sequence (P08235 whole entry): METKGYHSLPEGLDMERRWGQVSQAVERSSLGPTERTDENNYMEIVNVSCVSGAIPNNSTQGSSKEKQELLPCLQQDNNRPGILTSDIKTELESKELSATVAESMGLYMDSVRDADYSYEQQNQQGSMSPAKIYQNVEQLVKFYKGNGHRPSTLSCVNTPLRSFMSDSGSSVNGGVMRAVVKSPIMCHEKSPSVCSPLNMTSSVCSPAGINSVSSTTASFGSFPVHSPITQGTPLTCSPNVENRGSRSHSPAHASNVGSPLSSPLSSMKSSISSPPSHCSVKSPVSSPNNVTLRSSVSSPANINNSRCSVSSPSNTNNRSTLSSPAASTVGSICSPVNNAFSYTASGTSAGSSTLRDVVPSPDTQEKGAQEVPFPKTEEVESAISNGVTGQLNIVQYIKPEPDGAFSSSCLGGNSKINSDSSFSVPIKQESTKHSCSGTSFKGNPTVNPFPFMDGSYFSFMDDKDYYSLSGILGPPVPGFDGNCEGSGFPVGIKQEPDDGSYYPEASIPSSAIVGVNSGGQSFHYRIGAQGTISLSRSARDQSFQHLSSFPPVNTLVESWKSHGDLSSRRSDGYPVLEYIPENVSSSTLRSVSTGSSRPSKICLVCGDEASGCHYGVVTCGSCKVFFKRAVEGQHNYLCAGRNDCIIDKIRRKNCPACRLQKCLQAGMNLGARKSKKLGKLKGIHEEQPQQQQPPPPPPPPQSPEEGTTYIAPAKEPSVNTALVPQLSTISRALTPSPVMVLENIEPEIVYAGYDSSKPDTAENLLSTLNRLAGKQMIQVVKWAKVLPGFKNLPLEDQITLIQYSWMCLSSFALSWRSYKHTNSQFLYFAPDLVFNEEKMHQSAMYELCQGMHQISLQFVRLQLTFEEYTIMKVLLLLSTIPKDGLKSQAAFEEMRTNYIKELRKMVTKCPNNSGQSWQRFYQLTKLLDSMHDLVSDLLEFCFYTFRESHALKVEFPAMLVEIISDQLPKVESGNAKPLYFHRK
As to the kind of experiment: Agonist activity at mineralocorticoid receptor in human A549 cells. It counts as cell-based. An outline of the steps:
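Cellular agonist assay in an A549 line with aldosterone as positive control. EC50 taken relative to % maximal efficacy. Means of duplicate experiments.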

Experiment [3] is filed under the species Homo sapiens. As to the kind of experiment: Selectivity ratio of Ki for progesterone receptor (unknown origin) to Ki for glucocorticoid receptor (unknown origin).
Experiment [4] addresses T3, Androgen receptor (Homo sapiens, UniProt P10275).
T3 sequence (P10275 whole entry): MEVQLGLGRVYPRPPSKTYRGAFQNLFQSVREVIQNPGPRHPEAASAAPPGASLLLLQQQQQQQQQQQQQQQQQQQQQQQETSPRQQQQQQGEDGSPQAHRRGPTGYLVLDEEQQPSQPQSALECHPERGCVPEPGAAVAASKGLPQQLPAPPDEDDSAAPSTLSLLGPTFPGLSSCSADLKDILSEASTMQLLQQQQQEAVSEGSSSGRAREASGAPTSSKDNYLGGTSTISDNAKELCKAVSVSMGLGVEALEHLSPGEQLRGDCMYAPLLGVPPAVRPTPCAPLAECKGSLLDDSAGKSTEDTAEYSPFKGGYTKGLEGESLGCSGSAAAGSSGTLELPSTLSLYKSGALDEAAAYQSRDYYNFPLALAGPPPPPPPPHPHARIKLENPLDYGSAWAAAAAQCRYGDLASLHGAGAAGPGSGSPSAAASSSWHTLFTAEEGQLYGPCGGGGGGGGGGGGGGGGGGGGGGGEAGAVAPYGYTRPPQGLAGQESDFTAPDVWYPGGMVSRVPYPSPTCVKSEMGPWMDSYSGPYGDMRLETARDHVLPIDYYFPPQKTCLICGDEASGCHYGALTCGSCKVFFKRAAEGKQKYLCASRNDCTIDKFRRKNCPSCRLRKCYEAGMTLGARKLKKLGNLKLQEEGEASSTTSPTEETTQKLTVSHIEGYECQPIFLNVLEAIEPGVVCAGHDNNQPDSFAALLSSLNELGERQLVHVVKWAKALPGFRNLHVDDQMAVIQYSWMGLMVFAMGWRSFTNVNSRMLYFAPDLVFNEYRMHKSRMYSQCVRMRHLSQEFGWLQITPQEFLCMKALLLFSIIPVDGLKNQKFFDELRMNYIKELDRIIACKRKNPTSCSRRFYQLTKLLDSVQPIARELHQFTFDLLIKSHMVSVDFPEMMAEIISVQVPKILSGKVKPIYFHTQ
As to the kind of experiment: Binding affinity to androgen receptor (unknown origin) by fluorescence polarization assay. An outline of the steps: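 Fluorescence polarization competition between test compound and a fluorescently labeled ligand for full-length receptor or its ligand binding domain. IC50 from a four-parameter logistic fit of the polarization signal, converted to Ki with Cheng–Prusoff […]. Means of duplicate experiments.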
(In general: In fluorescence polarisation assays a small probe gives low polarisation when free and higher when bound to something large.)

pEC50, pKi: −log10 of the molar value.

In the case of `CC(C)(C(=O)Nc1nncs1)[C@@H](c1ccccc1)c1ccc2c(cnn2-c2ccc(F)cc2)c1`, the results for the pEC50 in experiment [1] and in experiment [2] were 8.24 and < 5.30, respectively. In experiment [3], the Ratio Ki is 10. Also, the pKi in experiment [4] is < 4.60.

Regarding `CC(C)(C(=O)Nc1nncs1)[C@H](c1ccccc1)c1ccc2c(cnn2-c2ccc(F)cc2)c1`, in experiment [2], the pEC50 is < 5.30. Moreover, in experiment [3], the Ratio Ki came to 10. Moreover, the pKi in experiment [4] was < 4.60.

For orientation: pEC50 means the EC50 on a negative log10 scale, so that one unit is a factor of ten. The term pKi denotes the negative decadic logarithm of the Ki, by convention in mol/L. A high value points to a small Ki.
